High-throughput results as filed in PubChem BioAssay.
FLuc act counter – affects firefly luciferase, flagging false hits in luciferase stimulation screens; 200,000 tested, under 10 active; P08659; activation factor at 10 µM; ATPlite luciferase biochemical, luminescence, 10 min; 0 = ATP-free wells, 1 = DMSO control;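 active = luciferase activation factor, scaled between plate controls, of at least 2 with compound at 10 µM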
Target sequence (P08659 whole entry, looked up): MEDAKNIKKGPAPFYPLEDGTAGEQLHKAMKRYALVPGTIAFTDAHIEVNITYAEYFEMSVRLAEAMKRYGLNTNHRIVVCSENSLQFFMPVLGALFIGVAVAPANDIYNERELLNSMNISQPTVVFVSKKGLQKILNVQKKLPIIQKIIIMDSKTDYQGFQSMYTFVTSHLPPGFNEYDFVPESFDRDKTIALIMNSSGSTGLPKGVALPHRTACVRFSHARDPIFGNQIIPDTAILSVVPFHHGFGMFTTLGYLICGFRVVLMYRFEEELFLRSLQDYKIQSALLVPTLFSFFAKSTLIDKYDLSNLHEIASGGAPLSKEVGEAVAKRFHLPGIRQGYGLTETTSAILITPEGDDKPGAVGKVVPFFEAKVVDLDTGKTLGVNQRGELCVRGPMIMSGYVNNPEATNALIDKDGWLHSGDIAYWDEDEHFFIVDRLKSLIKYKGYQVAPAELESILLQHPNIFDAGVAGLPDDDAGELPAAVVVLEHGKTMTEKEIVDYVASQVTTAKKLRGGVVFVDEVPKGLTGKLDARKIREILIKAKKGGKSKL
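Assay system – cell-free luciferase reagent · Medium – PBS-based ATP solution · Dosing – test compounds dosed from 2 mM stocks in 100% DMSO · Timing – 10 min, room temperature · Technique – light output (luminescence) · Measure – luminescence gain marking luciferase activators · Controls – No-ATP low control, compound-free enzyme-plus-ATP high control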
APP 5'UTR act – APP 5'UTR luciferase reporter activation; SH-SY5Y APP 5'UTR luciferase reporter, luminescence; zero percent = DMSO vehicle wells; activation, % at 2 µM; 1% of 190,000 active; AID 1276;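 active = activation above a set limit, based on mean plus 3 SD of controls, cut at about 140% in these data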
NF-kB expr up – NF-kB expression increase, human neuronal cells; NF-kB reporter expression; active compounds read high; fold change at 12.5 µM; AID 1239; 1.6% of 190,000 active; in the data active = fold change above about 3.3
STAT1 activator – STAT1 signaling activation. NIH 3T3 STAT1-luciferase reporter, IFN-gamma, luminescence; 100% = IFN-gamma alone, no compound. activation (% of control), % at 5.5 µM. 2.6% of 200,000 active;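 active = activation above the screen-wide mean activation plus 3 SD, cut at about 130% in these data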;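 note: raw ratio to IFN-gamma control signal so 100% means no change and 0% no light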
FLuc inhib CS – inhibits firefly luciferase, flagging false hits in luciferase inhibition screens; inhibition, % at 10 µM; 1.5% of 200,000 active; ATPLite firefly luciferase biochemical luminescence, 10 min; P08659;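 active = inhibition above about 50% when tested at 10 µM, limit read from the data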
Starred values were filed as active, the others as inactive. The list is not random: actives were taken first. Their share in the collection is about 4.3%.

What do the screens show for `Clc1ccc(-c2csc(N/N=C/c3cccnc3)n2)c(Cl)c1`?
FLuc act counter: 1; APP 5'UTR act: 2.5; NF-kB expr up: 1.28; STAT1 activator: 104.6; FLuc inhib CS: 1.7

Results for CCOc1ncccc1C(=O)N1CCN(c2cccc(C)c2C)CC1 ?
FLuc act counter: 1.1; APP 5'UTR act: -95.1; NF-kB expr up: 3.9*; STAT1 activator: 96.9; FLuc inhib CS: -5.1

How did O=C(NCCCc1ccccc1)c1ccccc1 do in these assays?
FLuc act counter: 1; APP 5'UTR act: 21.4; NF-kB expr up: 2.01; STAT1 activator: 129.1*; FLuc inhib CS: -3.1

What do the screens show for `O=C(Nc1ccccc1)Nc1ncc([N+](=O)[O-])s1`?
FLuc act counter: 0.7; APP 5'UTR act: 120.0; NF-kB expr up: 4.09*; STAT1 activator: 68.5; FLuc inhib CS: 27.4

Results for COc1ccccc1OC(=O)c1cc(Cl)nc2ccccc12 ?
FLuc act counter: 1.1; APP 5'UTR act: -3.5; NF-kB expr up: 1.36; STAT1 activator: 104.9; FLuc inhib CS: -7.6

Results for C=CCN=C1NN=C(c2cc(C)n(CC=C)c2C)CS1 ?
FLuc act counter: 0.1; APP 5'UTR act: 57.5; NF-kB expr up: 0.25; STAT1 activator: 77.5; FLuc inhib CS: 92.5*

What do the screens show for `O=C(N/N=C/c1ccc2c(c1)OCO2)c1cc(-c2ccccc2)nc2ccccc12`?
FLuc act counter: 1; APP 5'UTR act: -5.2; NF-kB expr up: 1.31; STAT1 activator: 94.4; FLuc inhib CS: 1.3

What do the screens show for `COc1ccccc1N1CCN(C(=O)CSc2ncccc2-c2nc3ccccc3[nH]2)CC1`?
FLuc act counter: 1; APP 5'UTR act: 31.9; NF-kB expr up: 0.39; STAT1 activator: 99.7; FLuc inhib CS: -1.3

Results for CCOc1ncccc1C(=O)N1CCN(c2cc(Cl)ccc2C)CC1 ?
FLuc act counter: 1; APP 5'UTR act: -90.8; NF-kB expr up: 2.23; STAT1 activator: 102.4; FLuc inhib CS: -2.9

How did O=C(Nc1ccccn1)c1sc2cccc(F)c2c1Cl do in these assays?
FLuc act counter: 0.2; APP 5'UTR act: 179.2*; NF-kB expr up: 5.67*; STAT1 activator: 84.4; FLuc inhib CS: 80.7*

Results for COC(=O)c1ccc(/C=N/NC(=O)c2cccc(F)c2)cc1 ?
FLuc act counter: 0.8; APP 5'UTR act: 98.4; NF-kB expr up: 2.57; STAT1 activator: 129.8*; FLuc inhib CS: 23.9

What do the screens show for `Cc1ccc(-n2c(C)cc(C(=O)Cn3nc(C(=O)O)c4ccccc4c3=O)c2C)cc1`?
FLuc act counter: 0.8; APP 5'UTR act: 3.2; NF-kB expr up: 1.57; STAT1 activator: 96.9; FLuc inhib CS: 24.7

Results for CC(C)=CC(=O)Nc1ccc(OCc2ccccc2)cc1 ?
FLuc act counter: 0.9; APP 5'UTR act: 34.5; NF-kB expr up: 1.92; STAT1 activator: 123.4; FLuc inhib CS: 7.4

Results for COc1ccc(NC(=O)N2CCc3ccccc32)cc1 ?
FLuc act counter: 0.2; APP 5'UTR act: 176.3*; NF-kB expr up: 10.5*; STAT1 activator: 124.5; FLuc inhib CS: 84.9*

What do the screens show for `Cc1cc(O)c(/C=N/Nc2ccc(Cl)cc2)c(=O)o1`?
FLuc act counter: 0.1; APP 5'UTR act: 4.6; NF-kB expr up: 1.57; STAT1 activator: 97.1; FLuc inhib CS: 89.2*

What do the screens show for `COc1ccc(OC(=O)c2cnn(-c3ccccc3)c2C)cc1`?
FLuc act counter: 0.9; APP 5'UTR act: 105.6; NF-kB expr up: 5.93*; STAT1 activator: 150.5*; FLuc inhib CS: 13.0

What do the screens show for `Cc1ccc(-c2cn3nc(C)c(C)nc3n2)cc1`?
FLuc act counter: 0.2; APP 5'UTR act: 46.5; NF-kB expr up: 4.74*; STAT1 activator: 110.9; FLuc inhib CS: 75.1*

How did CCCCn1nc2cc(C(=O)NCCc3cccs3)ccc2c1OCC do in these assays?
FLuc act counter: 1.1; APP 5'UTR act: 7.5; NF-kB expr up: 1.3; STAT1 activator: 112.6; FLuc inhib CS: -9.0

Results for Cc1nn(-c2nc3ccccc3s2)c(C)c1Oc1ccccc1O ?
FLuc act counter: 0.9; APP 5'UTR act: 184.4*; NF-kB expr up: 2.59; STAT1 activator: 94.6; FLuc inhib CS: 10.4

Results for COc1cccc(CN2CCCC(CNC(=O)c3ccc(F)cc3)C2)c1OC (stereo not drawn) ?
FLuc act counter: 1.1; APP 5'UTR act: 8.2; NF-kB expr up: 1.13; STAT1 activator: 93.0; FLuc inhib CS: -5.0

Results for Cc1nc2ccc(NC(=O)c3ccc(Br)o3)cc2s1 ?
FLuc act counter: 0.7; APP 5'UTR act: 99.6; NF-kB expr up: 3.44*; STAT1 activator: 145.3*; FLuc inhib CS: 29.7
